Laboratory results published in ChEMBL document CHEMBL2146414, “Lignan derivatives from Krameria lappacea roots inhibit acute inflammation in vivo and pro-inflammatory mediators in vitro” (J Nat Prod, 2011).
The source made the active and inactive calls.

Assays:
Type in all cases: functional, organism-based
Mus musculus [1] = experiment: Antiinflammatory effect in CD1 mouse ear dermatitis model assessed as reduction in vascular changes at 0.4 umol administered topically per cm'2 of ear measured after 6 hrs post dermatitis induction relative to control
Summary of the method: (§1)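 Male CD-1 mice (28–32 g) anesthetized with ketamine 145 mg/kg ip; right ear (about 1 cm2) given 80 μg croton oil in 15 μL acetone with test substance co-applied in acetone; controls irritant only; left ear untreated. Ears fixed in 10% formalin, paraffin-embedded, 10 μm sections stained hematoxylin-eosin or Giemsa, examined by light microscopy at set times after induction.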

Mus musculus [2] = experiment: Antiinflammatory effect in CD1 mouse ear dermatitis model assessed as reduction in cellular changes at 0.4 umol administered topically per cm'2 of ear measured after 6 hrs post dermatitis induction relative to control; summary of the method: as §1
Mus musculus [3] = experiment: Antiinflammatory effect in CD1 mouse ear dermatitis model assessed as preservance of mast cell degranulation at 0.4 umol administered topically per cm'2 of ear measured after 6 hrs post dermatitis induction relative to control; summary of the method: as §1
Mus musculus [4] = experiment: Antiinflammatory effect in CD1 mouse ear dermatitis model assessed as reduction in mast cell degranulation at 0.4 umol administered topically per cm'2 of ear measured after 6 hrs post dermatitis induction relative to control; summary of the method: as §1
Mus musculus [5] = experiment: Antiinflammatory effect in CD1 mouse ear dermatitis model assessed as reduction in leukocyte infiltration-based myeloperoxidase at 0.4 umol administered topically per cm'2 of ear measured after 6 hrs post dermatitis induction relative to control
Summary of the method: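 CD-1 mice, croton oil 80 μg in acetone on right ear with topical test substance; ear punch (6 mm) homogenized in 0.1 M sodium acetate pH 4.2 with 0.1% HTAB, centrifuged 15000g 5 min; supernatant myeloperoxidase measured with TMB (2.83 mM) and 0.7 mM H2O2, 5 min at 25 °C, stopped with acetic acid, A620; duplicates; units = nM TMB oxidized/min.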

Measured: inhibition

COc1ccc(-c2cc3cc(CCCO)ccc3o2)c(O)c1
active: all assays above

C/C=C/c1ccc2c(c1)[C@@H](C)[C@H](c1ccc(O)cc1)O2
active: all assays above
